Among the data in ChEMBL document CHEMBL1122224, “Synthesis and gastric antisecretory properties of 4,5-unsaturated derivatives of 15-deoxy-16-hydroxy-16-methylprostaglandin E1” (J Med Chem, 1983) are selectivity ratio and ED50 values, retold here.

Where only a bound is given, the exact number is not on record here.

Data set [1] is described as follows: Ratio of ED50 of diarrheal effect to antisecretory effect. Type of data set: ADME. As to conditions: read-out: Therapeutic index. The gist of the method: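 Ratio of the oral diarrheal ED50 in fasted male rats to the ig antisecretory ED50 in histamine-stimulated gastric-fistula dogs.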
Data set [2] concerns Canis familiaris. As to the kind of experiment: Antisecretory activity after ig administration in histamine-stimulated gastric fistula dogs; Range is 4.5-10.0. Format: functional. As to conditions: Canis lupus familiaris, Stomach, po. In outline:
(§1)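 Conscious gastric-fistula dogs, fasted 18 h, in Pavlov stands with iv 0.15 M NaCl. After basal collection, histamine is infused iv at 1.0 mg/h (about 6.5 mL/h). At the steady-state plateau, the PG is given intragastrically through a dosing plug and the cannula is closed 30 min. Collections are then taken every 15 min and titrated with 0.1 N NaOH to pH 7.0.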

The test system of the next data set is Rattus norvegicus. As to the kind of experiment: Diarrheal effect after ig administration in rats. Type of data set: functional. The conditions noted are these: po. The gist of the method: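 Male Charles River rats, 210–230 g, are fasted 24 h and housed singly. Logarithmically graded oral PG doses are given, N = 6–12. Diarrhea is scored all-or-none at hourly intervals up to 8 h after dosing, and an ED50 is derived.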

The subject of data set [3] is Canis familiaris. As to the kind of experiment: Antisecretory activity after iv administration in histamine-stimulated Heidenhain pouch dogs; Range is 0.3-1.0. Type of data set: functional. As to conditions: Canis lupus familiaris. In outline:
(§2)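 Conscious Heidenhain-pouch dogs, fasted 18 h, with iv saline. Histamine is infused at 1.0 mg/h (about 13.0 mL/h) to a steady plateau. A single iv bolus of PG follows, from ethanol stock diluted in isoosmotic phosphate buffer (≤20% alcohol). Doses are log-spaced, usually 0.1–100 μg/kg, with ≥2 dogs per dose. Acid is measured by titration to pH 7.0 in 15-min samples; ED50 is the 50% inhibition of total acid output.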

Data set [4] has as its system Canis familiaris. As to the kind of experiment: Antisecretory activity after ig administration in histamine-stimulated gastric fistula dogs; Range is 2.4-3.0. Type of data set: functional. As to conditions: Canis lupus familiaris, Stomach, po. In outline: as §1
The test system of data set [5] is Canis familiaris. As to the kind of experiment: Antisecretory activity after iv administration in histamine-stimulated Heidenhain pouch dogs. The conditions noted are these: Canis lupus familiaris. Type of data set: functional. In outline:
as §2

Data set [6] relates to Canis familiaris. As to the kind of experiment: Antisecretory activity after ig administration in histamine-stimulated gastric fistula dogs; Range is 6.5-10.0. Format: functional. As to conditions: Canis lupus familiaris, Stomach, po. The gist of the method: as §1
Data set [7] has as its system Canis familiaris. As to the kind of experiment: Antisecretory activity after iv administration in histamine-stimulated Heidenhain pouch dogs; Range is 0.1-0.3. Format: functional. As to conditions: Canis lupus familiaris. The gist of the method:
as §2

In data set [8] the test system is Canis familiaris. As to the kind of experiment: Antisecretory activity after ig administration in histamine-stimulated gastric fistula dogs; Range is 0.3-1.0. Type of data set: functional. The conditions noted are these: Canis lupus familiaris, Stomach, po. In outline:
as §1

The test system of data set [9] is Canis familiaris. As to the kind of experiment: Antisecretory activity after ig administration in histamine-stimulated gastric fistula dogs; Range is 5.5-10.0. Format: functional. As to conditions: Canis lupus familiaris, Stomach, po. The gist of the method:
as §1

Regarding `CCCCC(C)(O)C/C=C/[C@H]1[C@H](O)CC(=O)[C@@H]1C/C=C\CCCC(=O)OC` (stereo not given in full), in [1], the selectivity ratio came out at 27.6. Moreover, the ED50 was 4.5 µg/kg in the data set on Canis familiaris [2], 124 µg/kg with Rattus norvegicus and 0.3 µg/kg in the data set with Canis familiaris [3].
As to `CCCCC(C)(C)[C@H](O)/C=C/C1[C@H](O)CC(=O)[C@@H]1C/C=C\CCCC(=O)OC` (stereo not given in full), in [1], the selectivity ratio amounted to 4.2. Moreover, the results for the ED50 with Rattus norvegicus and in the data set with Canis familiaris [4] were 10 µg/kg and 2.4 µg/kg, respectively.
Consider `CCCCC(C)(O)C/C=C/[C@H]1[C@H](O)CC(=O)[C@@H]1CCC#CCCC(=O)OC` (stereo not given in full), for which, in the data set with Canis familiaris [5], the ED50 is over 100 µg/kg.
Same read-out and setting: under `CCCCC(C)(O)C/C=C/[C@H]1[C@H](O)CC(=O)[C@@H]1CC/C=C/CCC(=O)OC` (stereo not given in full) stands 10 µg/kg.
With `CCCCC[C@](C)(O)/C=C/C1[C@H](O)CC(=O)[C@@H]1C/C=C\CCCC(=O)OC` (stereo not given in full), in [1], the selectivity ratio worked out at 4.2. Also, the ED50 turned out to be 27 µg/kg in the data set with Rattus norvegicus and 6.5 µg/kg with Canis familiaris [6].
In the case of `CCCCC(C)(O)C/C=C/[C@H]1[C@H](O)CC(=O)[C@@H]1CC/C=C\CCC(=O)OC` (stereo not given in full) [ENISOPROST], the selectivity ratio in data set [1] was 208. Besides, the ED50 in the data set on Rattus norvegicus was 62 µg/kg; in the data set on Canis familiaris [7], 0.1 µg/kg; with Canis familiaris [8] it was 0.3 µg/kg.
For `CCCCC(C)(O)C/C=C/[C@H]1[C@H](O)CC(=O)[C@@H]1CCCCCCC(=O)OC` (stereo not given in full) [MISOPROSTOL], in data set [1], the selectivity ratio was 66.5. The ED50 in the data set on Canis familiaris [9] is 5.5 µg/kg; in the data set with Rattus norvegicus, 366 µg/kg; in the data set on Canis familiaris [3] it was 0.3 µg/kg.
